Results published in ChEMBL document CHEMBL5653605, “Reduced VEGF production, angiogenesis, and vascular regrowth contribute to the antitumor properties of dual mTORC1/mTORC2 inhibitors” (Cancer Res, 2011).
Active and inactive are the calls of the source. No cut-off for these calls is given here.

Legend:
[1] = system: Pancreatic islet cell carcinoma; assay: Antitumor activity against pancreatic islet cell carcinoma in RIP-Tag2 mouse assessed as induction of apoptosis by measuring caspase-3 activation at 75 mg/kg, po bid administered via gavage and measured after 7 days by immunohistochemistry analysis; format: functional, organism-based; conditions: time 7.0 day
Summary of the method: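 RIP-Tag2 mice aged 9–10 weeks dosed by gavage BID for 7 days; vehicle Labrifil or water. Mice fixed by vascular perfusion, tumors cut into 60–80 µm sections. Proliferating cells stained for phospho-histone H3 and apoptotic cells for activated caspase-3. Sections imaged by fluorescence/confocal microscopy. Body weight checked daily, fluids given if loss exceeded 10%. 3–8 mice per group, SEM, ANOVA with Fisher PLSD.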

[2] = system: Pancreatic islet cell carcinoma; assay: Antivascular activity against pancreatic islet cell carcinoma in RIP-Tag2 mouse assessed as reduction in CD31-positive tumor blood vessels at 75 mg/kg, po bid administered via gavage and measured after 1 to 4 days by immunohistochemical staining based fluorescence microscopic analysis; format: functional, organism-based; conditions: time 1-4 day
[3] = target: Proto-oncogene tyrosine-protein kinase Src (Homo sapiens, UniProt P12931); assay: Inhibition of SRC (unknown origin) assessed as reduction in phosphorylated FAK level by cell based assay
Sequence of Proto-oncogene tyrosine-protein kinase Src (P12931 2-536 limits assumed): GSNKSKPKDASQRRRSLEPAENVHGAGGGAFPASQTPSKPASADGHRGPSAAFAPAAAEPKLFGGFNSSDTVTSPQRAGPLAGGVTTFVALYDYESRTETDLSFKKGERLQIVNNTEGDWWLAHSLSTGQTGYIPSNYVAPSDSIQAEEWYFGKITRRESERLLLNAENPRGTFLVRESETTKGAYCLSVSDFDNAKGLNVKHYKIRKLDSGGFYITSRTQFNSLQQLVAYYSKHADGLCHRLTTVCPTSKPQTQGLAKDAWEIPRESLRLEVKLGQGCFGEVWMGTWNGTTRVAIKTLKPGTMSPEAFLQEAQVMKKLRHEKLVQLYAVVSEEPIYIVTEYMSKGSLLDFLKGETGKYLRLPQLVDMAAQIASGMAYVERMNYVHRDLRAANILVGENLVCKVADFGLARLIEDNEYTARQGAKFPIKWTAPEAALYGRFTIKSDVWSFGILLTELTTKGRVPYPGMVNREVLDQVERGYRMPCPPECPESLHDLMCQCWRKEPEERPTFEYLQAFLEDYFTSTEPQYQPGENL

- IC50 [3]: > 40 µM
Structure (SMILES): Nc1nccn2c1c(-c1cc3cccc(Cl)c3[nH]1)nc2[C@H]1CC[C@H](C(=O)O)CC1
- Activity [1]: Active
- Activity [2]: inactive
